# High-throughput results as filed in PubChem.
# Most compounds without a hit are left out; they make up all but 1.9% or so of the library.
# PLCg1 inh – inhibitors of human phospholipase C gamma1; P19174; purified PLC-gamma1, fluorogenic substrate, fluorescence; inhibition, % at 12.2 µM; 370,000 compounds, 0.84% hits; AID 720700; in the data active means inhibition above about 9.5%
# proCasp7 act – counter-screen: procaspase-7 (human) activation. AID 463210. P55210. 330,000 compounds, 0.093% hits. recombinant procaspase-7, Ac-DEVD-pNA absorbance 405 nm; D23A/D198A/D206A triple mutant, cannot self-cleave; scale: DMSO 0, 5 µM enzyme 100. activation, % at 8.5 µM;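 active means percent activation above the screen-wide mean plus 3 SD, cut at about 25% in these data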
#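 Assay system: Uncleavable procaspase-7 mutant enzyme / Input: 2 µM procaspase-7 mutant as dispensed / Dosing: single nominal 8.5 µM compound dose, 0.8% DMSO final / Timing: 1 h enzyme–compound preincubation and 2 h substrate reaction, both 25 °C / Detection: p-Nitroaniline absorbance at 405 nm, read at 0 and 120 min / Replication: singlicate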
# proCasp3 act – activators of human procaspase-3 | P42574 | recombinant procaspase-3 D3A, Ac-DEVD-pNA absorbance 405 nm | activation, % at 8.5 µM | 330,000 compounds, 0.11% hits | AID 463141;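 active means activation above the mean of all tested compounds plus 3 SD, cut at about 21% in these data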;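 further: 0% = DMSO alone and 100% = DMSO wells spiked with extra 5 µM PC-3 D3A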
#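 Assay system: Autoprocessing-dead procaspase-3 D3A mutant enzyme; also added: Ac-DEVD-pNA; doses: one concentration, 8.5 µM nominal, 0.8% DMSO; times: 1 h compound preincubation, 2 h substrate hydrolysis at 25 °C; technique: 405 nm absorbance of p-nitroaniline, reads at 0 and 120 min; measure: % activation between DMSO and enzyme-spiked controls; repeats: single replicate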
# Arrestin-AP2 inh – inhibitors of human beta-arrestin and AP2 interaction; AID 504490; FITC-arrestin peptide / GST-AP2 beads, flow cytometry; AP2 beta2 appendage carries R879A mutation; 340,000 compounds, 0.31% hits; inhibition, % at 10 µM;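 active means inhibition above a set limit, near 3 SD of compounds lacking own fluorescence, cut at about 54% in these data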;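 further: plate controls were DMSO wells for no effect and 5 µM unlabelled arrestin peptide for full effect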
#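 System: GST-tagged AP2 beta2-adaptin appendage (R879A) on 4 µm glutathione beads / Reagent: FITC-arrestin peptide, 50 nM / Detection: HyperCyt-sampled flow cytometry, FL1 channel, ex 488/em 535 nm / Timing: 12 min plus 1 h, RT / Buffer or medium: PBS plus Tween 20 (0.05%) and BSA (0.1%)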
# sPLA2-III inh – Blocks human group III sPLA2 activity. inhibition, % at 12.2 µM. 370,000 compounds, 0.56% hits. QFRET BODIPY PC-A2 liposome hydrolysis, fluorescence. Q9NZ20;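 active means inhibition above mean plus 3 SD of compounds lying within the high and low control bounds, cut at about 19% in these data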;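 further: 0% = median of test compound wells and 100% = no enzyme DMSO wells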
# PLCb3 inh – blocks human PLC-beta3 enzyme activity. Q01970. AID 720704. Purified PLC-beta3, fluorogenic substrate, fluorescence. inhibition, % at 12.2 µM. 370,000 compounds, 0.18% hits; in the data active means inhibition above about 11%;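 further: 0% = median of compound wells on plate and 100% = full blocker control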
# Arr-AP2 CP1 – human beta-arrestin and AP2 interaction inhibition, cherry pick. shares compounds with Arrestin-AP2 inh. 1,300 compounds, 2% hits. inhibition, % at 10 µM. GST-AP2 beads, FITC arrestin peptide binding, flow cytometry; GST-fused beta2-adaptin appendage, R879A mutant;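 active means inhibition above a set limit, roughly 3 SD of non-fluorescent compound noise, cut at about 38% in these data; inactive means inhibition at or below that limit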;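 further: loss of bead fluorescence from 50 nM FITC arrestin peptide bound to appendage; 0% = negative control wells and 100% = excess unlabelled arrestin peptide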
# GST-FITC bead – counter-screen for beta-arrestin AP2 inhibitors: GST-GSH bead binding | inhibition, % at 10 µM | GST-fluorescein binding to GSH beads, fluorescence | shares compounds with Arrestin-AP2 inh | 1,300 compounds, 2% hits;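 active means inhibition above 50%, about 3 SD of the inhibition seen with non-fluorescent compounds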;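 further: fluorescein maleimide labelled GST captured on 4 micron glutathione beads; higher means more loss of bead fluorescence from quenching or blocked binding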
# Starred values were filed as active, the others as inactive; / = no result given.
SMILES,PLCg1 inh,proCasp7 act,proCasp3 act,Arrestin-AP2 inh,sPLA2-III inh,PLCb3 inh,Arr-AP2 CP1,GST-FITC bead
CC(=O)c1nn(-c2ccccc2)cc1C(=O)c1ccc(Br)cc1,1.8,18.1,3.1,103.6*,-4.7,0.5,-5.8,-9.4
COc1ccccc1C(=O)NC(=O)COC(=O)c1nc2nc(C)cc(C)n2n1,0.7,-2.5,4.2,59.8*,0.6,-1.3,4.1,-7.2
O=C(Nc1cnccn1)Nc1ccccc1F,1.3,4.7,0.8,-14.2,0.7,-6.2,-5.8,2.0
CN1C2=CC=CC=CC2=[N+](C)C12C([N+](=O)[O-])=CC(=[N+]([O-])[O-])C=C2[N+](=O)[O-] (stereo not drawn),-0.7,-7.0,-5.1,-9.7,2.5,-5.8,/,/
Cc1ccc(NS(=O)(=O)c2ccc3c(c2)OCCCO3)cc1S(=O)(=O)N1CCOCC1,1.8,12.2,-1.8,58.4*,-1.6,-6.5,1.4,-1.0
Cc1cc(C)c(NC(=O)CSc2nnc(SCC(=O)Nc3c(C)cc(C)cc3C)n2N)c(C)c1,6.3,9.2,-11.8,90.8*,-0.2,5.9,-7.9,-8.8
O=C(Nc1ccc(F)cc1)N(CCCN1CCOCC1)Cc1cc2cc3c(cc2[nH]c1=O)OCO3,-6.9,3.3,4.9,67.6*,-7.5,-12.1,-6.5,-5.6
CCN(C(=O)CSc1nc2ccccc2[nH]1)C1CCS(=O)(=O)C1 (stereo not drawn),1.1,9.7,7.6,54.4*,9.5,-3.7,-5.8,-6.5
O=C(c1cc(F)ccc1F)N(Cc1ccccn1)CC1CCCO1 (stereo not drawn),-3.5,/,/,/,5.6,-0.2,/,/
CC1(C)CC2(CCO1)N1CC3(C)CN2CC(C)(C1)C3=O (stereo not drawn),6.4,1.2,-11.7,83.8*,1.7,4.4,-1.3,-2.8
O=C(CN1CCOCC1)Nc1ccc(Cl)cn1,-3.2,7.7,-2.1,54.2*,3.1,-8.2,9.9,7.7
O=C(CN1c2ccccc2S(=O)(=O)c2ccccc21)NCc1ccccc1,-9.9,-15.4,7.2,63.9*,0.3,-17.2,-6.0,-3.8
COc1ccccc1CN1CC(C(=O)NCc2ccc(C)c(F)c2)CCC1=O (stereo not drawn),0.9,-13.8,7.5,22.0,0.5,-6.4,-7.6,-1.5
O=[N+]([O-])c1cc(S(=O)(=O)N2CCCC2)ccc1N/N=C/c1cccnc1,8.9,-2.3,2.4,69.6*,3.3,4.0,16.7,28.4
CCOC(=O)C1(C)CCCN(C(=O)c2ccccc2OC(F)(F)F)C1 (stereo not drawn),5.1,/,/,/,2.5,2.6,/,/
COCCNC(=O)CCC1CCN(Cc2ccc(-c3ccccc3)cc2)CC1,1.4,1.7,5.4,35.1,-7.5,-4.4,/,/
CCOC(=O)C1=C(COC(=O)COc2ccccc2OCC)NC(=O)NC1C (stereo not drawn),4.5,7.0,11.9,-3.7,2.9,-3.9,-0.8,-10.9
COc1ccc(-c2nc(CN3CCN(C(=O)c4ccco4)CC3)c(C)o2)c(OC)c1C,-5.2,0.5,-0.9,54.2*,-3.0,-19.5,-8.1,-2.4
O=C(Nc1nnc(C2=COCCO2)o1)C1CCCCC1,1.8,4.0,-4.7,59.4*,0.8,-3.4,4.3,0.6
N#Cc1ccccc1NCCCN1CCC(C(O)(c2ccccc2)c2ccccc2)CC1,-5.8,/,/,/,-11.2,-6.8,/,/
O=C(CC(=O)c1ccccc1)Nc1ccccc1C(F)(F)F,4.5,-4.8,-1.0,10.7,-11.0,2.2,12.6,3.4
CC(C)(C)[C@H]1C=C(C(=O)N2CCOCC2)O[C@@H](OCCCCO)C1,-2.5,6.0,6.2,54.0*,1.5,2.7,-6.5,-1.7
Cc1ccc(NC(=O)N(Cc2ccco2)Cc2cc3cc(C)cc(C)c3nc2Cl)cc1,-1.5,/,/,/,4.1,2.1,/,/
Cc1ccc(CNC(=O)CCS(=O)(=O)c2ccc(C)cc2)cc1,1.6,4.3,4.4,70.1*,3.0,-3.4,-2.8,-5.0
CN1C2=CC=CC=CC2=[N+](C)C12C=CC(=[N+]([O-])[O-])C=C2[N+](=O)[O-] (stereo not drawn),0.8,2.1,5.5,54.1*,0.4,-6.2,1.6,-7.4
SMILES,PLCg1 inh,proCasp7 act,proCasp3 act,Arrestin-AP2 inh,sPLA2-III inh,PLCb3 inh,Arr-AP2 CP1,GST-FITC bead
COc1ccc(OC)c(-c2nc(CN3CCN(C(=O)c4ccco4)CC3)c(C)o2)c1,-12.4,6.5,3.9,-9.3,-3.5,-22.2,/,/
CCn1nc(NS(=O)(=O)c2cccc3nonc23)c2cc3ccc(C)cc3nc21,/,4.8,9.7,67.7*,/,/,-2.1,8.3
S=C(NCc1ccccn1)Nc1cccc(Cl)c1,-0.6,3.8,-12.3,4.5,4.5,-5.7,/,/
COC(=O)C(N)Cc1ccc(O)c(O)c1 (stereo not drawn),-8.0,-22.3,-28.4,80.8*,3.9,-13.8,8.9,-6.9
CN(C)C(=O)C[C@H]1CC[C@H]2[C@H](COc3ccc(NC(=O)C4CC4)cc3C(=O)N2C)O1,0.6,/,/,/,0.5,-0.3,/,/
COc1ccccc1NCCC(=O)OCC(=O)NCc1ccco1,-2.3,5.7,-9.7,75.2*,1.5,-0.5,-9.0,-3.9
CCS(=O)(=O)Nc1ccc2c(c1)C(=O)N(C)[C@@H]1CC[C@H](CC(=O)NCCOC)O[C@H]1CO2,-2.4,/,/,/,0.0,-2.3,/,/
CCOC(=O)[C@]12CCCC=C1N(Cc1ccc(OC)cc1)C(=O)[C@@H]2CC(=O)N1CCC(c2ccccc2)CC1,2.7,/,/,/,1.9,-0.2,/,/
COc1ccc(Cc2c(-c3cccc(Cl)c3)nc3ccc(Cl)cn23)c(C)c1,-19.0,/,/,/,-10.9,-25.0,/,/
COC(=O)[C@]12C[C@H](CC(=O)N3CCC(c4ccccc4)CC3)C(=O)N(Cc3ccc(Cl)cc3Cl)C1=C[C@H](C(C)C)O[C@@H]2C1CC1,-0.1,/,/,/,12.0,-0.6,/,/
O=C(NNc1cccc(Cl)n1)c1ccccc1CC[N+](=O)[O-],1.0,13.6,-4.9,55.1*,-30.6,2.6,4.1,-6.6
COC[C@@H]1CCCN1c1ccc2c(c1)O[C@H](COCc1ccccc1)CN([C@@H](C)c1ccccc1)S2(=O)=O,3.4,/,/,/,2.9,1.0,/,/
